The subject of data set [1] is BXPC-3. Put plainly: Cytotoxicity against human BxPC3 cells assessed as cell growth at 1 uM after 72 hrs by MTT assay relative to untreated control. To be noted: BXPC-3, 72 h, read-out: Activity. It is filed as functional. In a few lines: (§1)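 After 72 h of exposure, growth was read with MTS (CellTiter 96 AQueous One) colorimetric reagent as percent of control-treated cells (100%). Mean of at least two independent experiments run in triplicate.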
(Tetrazolium dyes change colour on reduction, which living cells bring about.)

Data set [2] has as its system MIA PaCa-2. The experiment in a line: Cytotoxicity against human MIAPaCa2 cells assessed as cell growth at 10 uM after 72 hrs by MTT assay relative to untreated control. Particulars: MIA PaCa-2, 72 h, read-out: Activity. It is filed as functional. In a few lines: as §1
In data set [3] the test system is MIA PaCa-2. Put plainly: Cytotoxicity against human MIAPaCa2 cells assessed as cell growth at 1 uM after 72 hrs by MTT assay relative to untreated control. Type of data set: functional. To be noted: MIA PaCa-2, 72 h, read-out: Activity. An outline of the steps: as §1
Data set [4] deals with BXPC-3. Put plainly: Cytotoxicity against human BxPC3 cells assessed as cell growth at 10 uM after 72 hrs by MTT assay relative to untreated control. It is filed as functional. To be noted: BXPC-3, 72 h, read-out: Activity. In a few lines: as §1
The subject of data set [5] is PANC-1. Put plainly: Cytotoxicity against human PANC1 cells assessed as cell growth at 1 uM after 72 hrs by MTT assay relative to untreated control. It is filed as functional. To be noted: PANC-1, 72 h, read-out: Activity. In a few lines: as §1
Data set [6] concerns PANC-1. The experiment in a line: Cytotoxicity against human PANC1 cells assessed as cell growth at 10 uM after 72 hrs by MTT assay relative to untreated control. Type of data set: functional. Particulars: PANC-1, 72 h, read-out: Activity. In a few lines:
as §1

Data set [7] is described as follows: Toxicity against human normal Hematopoietic Progenitor Cells isolated from human cord blood at 1 uM after 18 hrs by MTT assay relative to untreated control.

With `C=C1C(=O)O[C@@H](c2ccccc2)[C@H]1c1ccccc1` (relative stereo), the growth at 1 µM in the data set on BXPC-3 [1] is 51%; in the data set with MIA PaCa-2 [3] it was 32%; in the data set on PANC-1 [5], 108%. The growth at 10 µM with MIA PaCa-2 [2] worked out at 3%; with BXPC-3 [4], 8%; in the data set on PANC-1 [6], 38%.
For the molecule `C/C1=C\CC[C@@]2(C)O[C@@H]2[C@H]2OC(=O)C(CN(C)C)[C@@H]2CC1` (stereo not given in full) [DIMETHYLAMINOPARTHENOLIDE], the growth at 1 µM in the data set on BXPC-3 [1] turned out to be 92%; with MIA PaCa-2 [3], 73%; in the data set with PANC-1 [5], 117%. The growth at 10 µM with MIA PaCa-2 [2] was 2%; in the data set with BXPC-3 [4], 7%; in the data set with PANC-1 [6], 17%. In addition, the Activity entry in data set [7] is “Non-toxic”.
Take `C=C1C(=O)O[C@@H](c2c(F)c(F)c(F)c(F)c2F)[C@H]1C` (relative stereo): the growth at 1 µM stood at 98% in the data set with BXPC-3 [1], 120% in the data set on MIA PaCa-2 [3] and 86% with PANC-1 [5]. Moreover, the growth at 10 µM in the data set with MIA PaCa-2 [2] stood at 53%; in the data set on BXPC-3 [4], 89%; in the data set on PANC-1 [6] it was 70%.
For `C/C=C1\C(=O)O[C@H](c2ccc(OC)cc2)[C@H]1C` (relative stereo), the growth at 10 µM in the data set with MIA PaCa-2 [2] came to 124%; in the data set with BXPC-3 [4], 179%; with PANC-1 [6], 139%.
For `C/C=C1\C(=O)O[C@@H](c2ccc([N+](=O)[O-])cc2)[C@H]1C` (relative stereo), the growth at 10 µM is 110% in the data set on MIA PaCa-2 [2], 117% with BXPC-3 [4] and 106% with PANC-1 [6].
On to `C=C1C(=O)O[C@H](c2ccc3ccccc3c2)[C@H]1C` (relative stereo), for which the growth at 1 µM in the data set on BXPC-3 [1] was 113%; in the data set on MIA PaCa-2 [3], 74%; with PANC-1 [5] it was 139%. Besides, the growth at 10 µM stood at 4% in the data set with MIA PaCa-2 [2], 27% in the data set with BXPC-3 [4] and 22% with PANC-1 [6].
Consider `C=C1C(=O)O[C@H](c2ccc(OC)cc2)[C@H]1c1ccccc1` (relative stereo), for which the growth at 1 µM stood at 73% in the data set with BXPC-3 [1], 54% in the data set on MIA PaCa-2 [3] and 80% with PANC-1 [5]. Also, the growth at 10 µM with MIA PaCa-2 [2], in the data set with BXPC-3 [4] and in the data set with PANC-1 [6] was 0% in each case.
As for `C=C1C(=O)O[C@H](c2ccc(C)cc2)[C@H]1c1ccccc1` (relative stereo), the growth at 1 µM was 67% in the data set with BXPC-3 [1], 26% in the data set with MIA PaCa-2 [3] and 105% with PANC-1 [5]. Moreover, the growth at 10 µM came out at 2% in the data set with MIA PaCa-2 [2], 0% in the data set on BXPC-3 [4] and 0% in the data set on PANC-1 [6]. Also, the Activity entry in data set [7] is “Non-toxic”.
Take `C=C1C(=O)O[C@@H](C2CCCCC2)[C@H]1c1ccccc1` (relative stereo): the growth at 10 µM with MIA PaCa-2 [2] came out at 81%; with BXPC-3 [4] it was 95%; in the data set on PANC-1 [6], 104%.
The corresponding values for `C=C1C(=O)OCC1c1ccccc1` (stereo not given) are 14%, 40% and 31%.
The matching figures for `C=C1C(=O)O[C@@H](C(C)C)[C@H]1C` (relative stereo): 143%, 153% and 119%.
Turning to `C=C1C(=O)O[C@@H](c2ccc3ccccc3c2)[C@H]1c1ccccc1` (relative stereo), the values for the growth at 1 µM in the data set with BXPC-3 [1], in the data set on MIA PaCa-2 [3] and with PANC-1 [5] were 104%, 125% and 98%, respectively. Further, the growth at 10 µM in the data set on MIA PaCa-2 [2] was 6%; with BXPC-3 [4] it was 1%; with PANC-1 [6], 33%.
In the case of `C=C1C(=O)O[C@@H](c2ccc(OC)cc2)[C@H]1C` (relative stereo), the growth at 1 µM in the data set with BXPC-3 [1] turned out to be 128%; in the data set with MIA PaCa-2 [3], 109%; with PANC-1 [5] it was 130%. For the same molecule, the growth at 10 µM in the data set with MIA PaCa-2 [2] turned out to be 9%; with BXPC-3 [4], 13%; in the data set on PANC-1 [6] it was 32%.
With `C=C1C(=O)O[C@@H]2C3O[C@]3(C)CC/C=C(\C)CC[C@@H]12` (stereo not given in full), the growth at 1 µM worked out at 92% in the data set on BXPC-3 [1], 78% in the data set with MIA PaCa-2 [3] and 132% in the data set on PANC-1 [5]. Moreover, the growth at 10 µM in the data set on MIA PaCa-2 [2] is 3%; in the data set on BXPC-3 [4], 6%; in the data set with PANC-1 [6], 12%.
With `C=C1C(=O)O[C@H](c2ccccc2)[C@H]1c1ccccc1` (relative stereo), the growth at 1 µM worked out at 86% with BXPC-3 [1], 30% in the data set on MIA PaCa-2 [3] and 116% in the data set with PANC-1 [5]. For the same molecule, the growth at 10 µM in the data set with MIA PaCa-2 [2], with BXPC-3 [4] and in the data set on PANC-1 [6] was 1% in each case. In addition, the Activity result in data set [7] was “Non-toxic”.
In the case of `C=C1C(=O)O[C@H](c2ccc3ccccc3c2)[C@H]1c1ccccc1` (relative stereo), the growth at 1 µM with BXPC-3 [1] was 60%; in the data set with MIA PaCa-2 [3], 29%; in the data set with PANC-1 [5] it was 53%. Moreover, the values for the growth at 10 µM in the data set with MIA PaCa-2 [2], in the data set with BXPC-3 [4] and in the data set on PANC-1 [6] were 3%, 1% and 13%, respectively. The Activity result in data set [7] is reported as “Non-toxic”.
For `C=C1C(=O)O[C@H](c2ccc(C(F)(F)F)cc2)[C@H]1c1ccccc1` (relative stereo), the growth at 1 µM in the data set with BXPC-3 [1] stood at 138%; with MIA PaCa-2 [3], 142%; in the data set on PANC-1 [5] it was 152%. Also, the growth at 10 µM in the data set with MIA PaCa-2 [2] was determined as 5%; in the data set on BXPC-3 [4] it was 13%; with PANC-1 [6], 33%.
On to `C=C1C(=O)O[C@@H](c2ccccc2)[C@H]1C` (relative stereo), for which the growth at 1 µM in the data set on BXPC-3 [1] came out at 98%; with MIA PaCa-2 [3], 114%; in the data set with PANC-1 [5], 143%. In addition, the growth at 10 µM was determined as 14% in the data set on MIA PaCa-2 [2], 41% in the data set with BXPC-3 [4] and 62% in the data set on PANC-1 [6].
As to `C=C1CC(c2ccccc2)OC1=O` (stereo not given), the growth at 10 µM was found to be 106% in the data set with MIA PaCa-2 [2], 136% with BXPC-3 [4] and 135% in the data set with PANC-1 [6].
